Results taken from ChEMBL document CHEMBL1148469, “Structural basis for the synthesis of indirubins as potent and selective inhibitors of glycogen synthase kinase-3 and cyclin-dependent kinases” (J Med Chem, 2004).

Key:
[1] = target: Glycogen synthase kinase-3 alpha/beta (Sus scrofa); test: Inhibition of glycogen synthase kinase-3-alpha/beta (GSK-3-alpha/beta) in porcine brain relative to indirubin
[2] = target: Cyclin-dependent kinase 5/CDK5 activator 1 (Homo sapiens, UniProt Q00535); test: Inhibitory activity against Cyclin-dependent kinase 5-p35nck5a; assay type: protein-complex assay
Method in brief: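 Recombinant mammalian CDK5 and p25 (truncated p35 activator), each expressed in E. coli as a GST fusion, purified on glutathione-agarose and mixed in equal amounts. IC50 from dose-response curves.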

[3] = target: Glycogen synthase kinase-3 alpha/beta (Sus scrofa); test: Inhibitory activity against GSK-3-alpha/beta from porcine brain
[4] = target: Cyclin-dependent kinase 1/cyclin B (Marthasterias glacialis); test: Inhibitory activity against cyclin dependent kinase 1-cyclinB from starfish (Marthasterias glacialis) oocytes

Chain of Cyclin-dependent kinase 5/CDK5 activator 1 (Q00535 whole entry, the tested form may be a part): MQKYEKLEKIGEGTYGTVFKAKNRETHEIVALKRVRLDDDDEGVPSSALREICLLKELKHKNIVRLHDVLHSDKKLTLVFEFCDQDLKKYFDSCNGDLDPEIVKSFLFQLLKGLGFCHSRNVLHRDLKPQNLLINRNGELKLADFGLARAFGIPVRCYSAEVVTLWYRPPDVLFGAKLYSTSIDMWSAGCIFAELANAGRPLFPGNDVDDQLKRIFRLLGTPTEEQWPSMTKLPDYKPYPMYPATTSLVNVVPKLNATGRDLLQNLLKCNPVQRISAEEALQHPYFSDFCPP
Chain of Cyclin-dependent kinase 5/CDK5 activator 1 (Q15078 whole entry, further chain, the tested form may be a part): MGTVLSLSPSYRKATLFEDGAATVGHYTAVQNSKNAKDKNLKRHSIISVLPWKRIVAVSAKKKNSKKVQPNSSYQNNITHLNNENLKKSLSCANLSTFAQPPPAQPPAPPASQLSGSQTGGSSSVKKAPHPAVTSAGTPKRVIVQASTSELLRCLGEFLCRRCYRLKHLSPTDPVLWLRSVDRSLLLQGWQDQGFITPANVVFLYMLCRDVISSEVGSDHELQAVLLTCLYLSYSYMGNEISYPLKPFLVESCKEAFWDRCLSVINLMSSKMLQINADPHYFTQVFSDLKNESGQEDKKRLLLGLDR

IC50 [1]	IC50 [2]	IC50 [3]	IC50 [4]	SMILES
62 nM				Cc1ccc2[nH]c(O)c(C3=Nc4ccccc4C3=O)c2c1
	400 nM			CO/N=C1/C(c2c(O)[nH]c3ccccc23)=Nc2ccccc21
	> 100000 nM	4500 nM	> 100000 nM	O=C1C(c2c(O)[nH]c3cc(Br)ccc23)=Nc2cc(Br)ccc21
	150 nM			O=Nc1c(-c2c(O)[nH]c3cc(Br)c([N+](=O)[O-])cc23)[nH]c2ccccc12
	1000 nM			O=C1C(c2c(O)[nH]c3cc(F)ccc23)=Nc2ccccc21
	100 nM	20 nM	650 nM	O=Nc1c(-c2c(O)[nH]c3cc(Cl)ccc23)[nH]c2ccccc12
	> 100000 nM	> 100000 nM	92000 nM	Cn1c(O)c(-c2[nH]c3ccccc3c2N=O)c2ccc(Br)cc21
	60000 nM	25 nM	30000 nM	Cc1cc2c(C3=Nc4ccccc4C3=O)c(O)[nH]c2cc1Br
55 nM				O=C1C(c2c(O)[nH]c3ccc(Br)cc23)=Nc2ccccc21
350 nM				O=C1C(c2c(O)[nH]c3ccccc23)=Nc2ccc(Br)cc21
42 nM				O=C1C(c2c(O)[nH]c3ccc([N+](=O)[O-])cc23)=Nc2ccccc21
	200 nM	17 nM	30000 nM	CC(=O)O/N=C1/C(c2c(O)[nH]c3cc(Cl)ccc23)=Nc2ccccc21
	150 nM	130 nM	320 nM	O=Nc1c(-c2c(O)[nH]c3cc(F)ccc23)[nH]c2ccccc12
	5300 nM	55 nM	1600 nM	O=C1C(c2c(O)[nH]c3cc(I)ccc23)=Nc2ccccc21
	> 100000 nM	> 100000 nM	> 100000 nM	Cn1c(O)c(C2=Nc3ccccc3C2=O)c2ccc(Br)cc21
	2400 nM	240 nM	4200 nM	C=Cc1ccc2c(C3=Nc4ccccc4C3=O)c(O)[nH]c2c1
	130 nM			Cc1cc2c(-c3[nH]c4ccccc4c3N=O)c(O)[nH]c2cc1Br
	10000 nM	> 100000 nM	10000 nM	O=C1C(c2c(O)[nH]c3cccc(Cl)c23)=Nc2ccccc21
250 nM				O=C1C(c2c(O)[nH]c3ccc(Br)cc23)=Nc2ccc(Br)cc21

IC50 [1]	IC50 [2]	IC50 [3]	IC50 [4]	SMILES
	700 nM			CC(=O)O/N=C1/C(c2c(O)[nH]c3ccccc23)=Nc2ccccc21
	53000 nM			O=C1C(c2c(O)[nH]c3cc(Br)ccc23)=Nc2ccccc21
	300 nM			O=Nc1c(-c2c(O)[nH]c3cc(I)ccc23)[nH]c2ccccc12
	300 nM			CC(=O)O/N=C1/C(c2c(O)[nH]c3cc(F)ccc23)=Nc2ccccc21
	1300 nM	13 nM	2200 nM	CC(=O)O/N=C1/C(c2c(O)[nH]c3cc(I)ccc23)=Nc2ccccc21
			3000 nM	O=Nc1c(-c2c(O)[nH]c3ccccc23)[nH]c2cc(Br)ccc12
	2200 nM	30 nM	3700 nM	CO/N=C1/C(c2c(O)[nH]c3cc(Br)ccc23)=Nc2ccccc21
	> 100000 nM		73000 nM	Cn1c(O)c(-c2[nH]c3ccccc3c2N=O)c2ccccc21
50 nM				O=C1C(c2c(O)[nH]c3ccc(Cl)cc23)=Nc2ccccc21
78 nM				O=C1C(c2c(O)[nH]c3ccc(F)cc23)=Nc2ccccc21
	60000 nM	30 nM	45000 nM	O=C1C(c2c(O)[nH]c3cc(Cl)c(Cl)cc23)=Nc2ccccc21
	> 100000 nM	22000 nM	> 100000 nM	O=C1C(c2c(O)[nH]c3ccccc23)=Nc2cc(Br)ccc21
	> 100000 nM	100 nM	> 100000 nM	O=C1C(c2c(O)[nH]c3cc(Br)c([N+](=O)[O-])cc23)=Nc2ccccc21
	400 nM	65 nM	1600 nM	C=Cc1ccc2c(C3=Nc4ccccc4/C3=N\OC(C)=O)c(O)[nH]c2c1
	> 100000 nM	140 nM	> 100000 nM	O=C1C(c2c(O)[nH]c3cc(Cl)ccc23)=Nc2ccccc21
	420 nM	60 nM	1200 nM	C=Cc1ccc2c(-c3[nH]c4ccccc4c3N=O)c(O)[nH]c2c1
	> 100000 nM		> 100000 nM	Cn1c(O)c(C2=Nc3ccccc3C2=O)c2ccccc21
	1300 nM	120 nM	17000 nM	O=Nc1c(-c2c(O)[nH]c3cc(Br)ccc23)[nH]c2cc(Br)ccc12

SMILES	IC50 [1]	IC50 [2]	IC50 [3]	IC50 [4]
CC(=O)O/N=C1/C(=C2/C(=O)Nc3cc(Br)c([N+](=O)[O-])cc32)Nc2ccccc21		31000 nM	6 nM	11000 nM
CC(=O)O/N=C1/C(=C2/C(=O)Nc3cc(Br)c(C)cc32)Nc2ccccc21		30000 nM	7 nM	31000 nM
CC(=O)O/N=C1/C(=C2/C(=O)Nc3cc(Br)ccc32)Nc2ccccc21 [6-BROMOINDIRUBIN-3'-ACETOXIME]		2400 nM	10 nM	63000 nM
CC(=O)O/N=C1/C(=C2/C(=O)Nc3cc(Cl)c(Cl)cc32)Nc2ccccc21 [INDIRUBIN 1]		100 nM	4 nM	30000 nM
